Assay results from ChEMBL document CHEMBL3856209, “Novel pyrazolopyridine derivatives as potential angiogenesis inhibitors: Synthesis, biological evaluation and transcriptome-based mechanistic analysis” (Eur J Med Chem, 2016).
The source made the active and inactive calls. No cut-off for these calls is given here.

Legend:
HUVEC [1] = test: Effect on KIFC1 gene expression in serum-starved HUVEC after 6 hrs by microarray analysis relative to control; assay type: functional, Homo sapiens
In short: (§1)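 Serum-starved confluent HUVEC (pooled from 3–5 donors, passage ≤4) were treated with 2 μM compound or vehicle in 2.5% FBS for 6 h or 24 h, and total RNA was isolated. Hybridization was on Illumina Human-HT12. Data were processed with bgAdjust, vst and rsn normalization. Changes versus DMSO were called by moderated paired t-test at p < 0.05 and |log2 fold change| > 0.5.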

HUVEC [2] = test: Effect on MSMP gene expression in serum-starved HUVEC after 24 hrs by microarray analysis relative to control; assay type: functional, Homo sapiens; in short: as §1
HUVEC [3] = test: Antimigratory activity in HUVEC at 0.2 to 2 uM after 6 hrs in presence of 5% fetal bovine serum by transwell assay; assay type: functional, cell-based; details: Homo sapiens
In short: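 Serum-starved confluent HUVEC pre-treated overnight with compound or vehicle in 5% FBS medium. Then placed in the upper chamber of 8 µm-pore Transwells (6×10^4 cells/well) and allowed to migrate 6 h toward 5% FBS or starvation medium. Migrated cells fixed, H&E stained, and counted in five fields/well; expressed as % of control; replicates from two independent experiments.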

HUVEC [4] = test: Effect on PTTG1 gene expression in serum-starved HUVEC after 24 hrs by microarray analysis relative to control; assay type: functional, Homo sapiens
In short: (§2)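 Confluent serum-starved HUVEC (primary, pooled from 3–5 donors, passage ≤4) treated with 2 μM compound or DMSO vehicle in 2.5% FBS for 6 h or 24 h. Total RNA hybridized to Illumina Human-HT12 arrays, background-corrected, vst-transformed and rsn-normalized. Differential expression versus DMSO by moderated paired t-test (p < 0.05, |log2 fold change| > 0.5).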

HUVEC [5] = test: Effect on ZWINT gene expression in serum-starved HUVEC after 6 hrs by microarray analysis relative to control; assay type: functional, Homo sapiens; in short: as §1
HUVEC [6] = test: Effect on RNA28S5 gene expression in serum-starved HUVEC after 24 hrs by microarray analysis relative to control; assay type: functional, Homo sapiens; in short: as §1
Mus musculus = test: Toxicity in C57BL/6 mouse allografted with mouse LLC cells assessed as effect on vital organs at 0.05 to 0.2 mg/kg, ip administered thrice a week for 2 weeks starting 24 hrs before tumor implantation by haematoxylin-eosin staining-based microscopic analysis; assay type: organism-based; details: in vivo
In short: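 Male C57BL/6 mice, 6–8 weeks old, in groups of 5–6, received 5×10^5 LLC cells sc in the right flank. Compound (0.05–0.2 mg/kg) or DMSO vehicle was given ip thrice weekly for 2 weeks, starting 24 h before implantation. Mice were weighed and examined clinically every other day. At end-point, kidney, lung, spleen, liver and heart sections were H&E-stained and examined microscopically.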

HUVEC [7] = test: Effect on BIRC5 gene expression in serum-starved HUVEC after 24 hrs by microarray analysis relative to control; assay type: functional, Homo sapiens
In short: (§3)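 Serum-starved confluent HUVEC treated with 2 μM compound or DMSO in 2.5% FBS for 6 h or 24 h; RNA hybridized to Illumina Human-HT12 arrays. Data background-corrected, vst-transformed and rsn-normalized. Differential probes called by moderated paired t-test (limma) at p < 0.05 and log2 fold change >|0.5| vs DMSO.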

HUVEC [8] = test: Effect on PTTG3P gene expression in serum-starved HUVEC after 6 hrs by microarray analysis relative to control; assay type: functional, Homo sapiens; in short: as §2
HUVEC [9] = test: Effect on RNVU1-18 gene expression in serum-starved HUVEC after 6 hrs by microarray analysis relative to control; assay type: functional, Homo sapiens; in short: as §1
HUVEC [10] = test: Effect on DLC1 gene expression in serum-starved HUVEC after 24 hrs by microarray analysis relative to control; assay type: functional, Homo sapiens
In short: (§4)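 Confluent, serum-starved HUVEC (pooled from 3–5 donors, passage ≤4) treated with 2 μM compound or vehicle with 2.5% FBS for 6 h or 24 h. Total RNA hybridized to Illumina Human-HT12 arrays. Data were background-corrected, vst-transformed and rsn-normalized. Hits called by moderated paired t-test versus DMSO-treated cells, p < 0.05 and log2 fold change >|0.5|.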

HUVEC [11] = test: Effect on CCNB2 gene expression in serum-starved HUVEC after 6 hrs by microarray analysis relative to control; assay type: functional, Homo sapiens; in short: as §3
HUVEC [12] = test: Effect on CALD1 gene expression in serum-starved HUVEC after 6 hrs by microarray analysis relative to control; assay type: functional, Homo sapiens; in short: as §3
HUVEC [13] = test: Effect on CENPA gene expression in serum-starved HUVEC after 24 hrs by microarray analysis relative to control; assay type: functional, Homo sapiens; in short: as §3
HUVEC [14] = test: Effect on ERAP2 gene expression in serum-starved HUVEC after 24 hrs by microarray analysis relative to control; assay type: functional, Homo sapiens; in short: as §4
HUVEC [15] = test: Effect on RNVU1-7 gene expression in serum-starved HUVEC after 6 hrs by microarray analysis relative to control; assay type: functional, Homo sapiens; in short: as §2
HUVEC [16] = test: Effect on RNVU1-7 gene expression in serum-starved HUVEC after 24 hrs by microarray analysis relative to control; assay type: functional, Homo sapiens; in short: as §2
HUVEC [17] = test: Effect on CALD1 gene expression in serum-starved HUVEC after 24 hrs by microarray analysis relative to control; assay type: functional, Homo sapiens; in short: as §3
HUVEC (Homo sapiens) = test: Antiproliferative activity against human HUVEC cells assessed as decrease in VEGF-165-induced cell growth at 0.5 to 2 uM after 24 to 48 hrs by MTT assay
HUVEC [18] = test: Effect on PTTG1 gene expression in serum-starved HUVEC after 6 hrs by microarray analysis relative to control; assay type: functional, Homo sapiens; in short: as §1
HUVEC [19] = test: Effect on RNVU1-18 gene expression in serum-starved HUVEC after 24 hrs by microarray analysis relative to control; assay type: functional, Homo sapiens; in short: as §2
HUVEC [20] = test: Effect on KIFC1 gene expression in serum-starved HUVEC after 24 hrs by microarray analysis relative to control; assay type: functional, Homo sapiens; in short: as §1
HUVEC [21] = test: Effect on ERAP2 gene expression in serum-starved HUVEC after 6 hrs by microarray analysis relative to control; assay type: functional, Homo sapiens; in short: as §4
HUVEC [22] = test: Effect on CCNB2 gene expression in serum-starved HUVEC after 24 hrs by microarray analysis relative to control; assay type: functional, Homo sapiens; in short: as §3
HUVEC [23] = test: Effect on UBE2C gene expression in serum-starved HUVEC after 6 hrs by microarray analysis relative to control; assay type: functional, Homo sapiens; in short: as §2
HUVEC [24] = test: Effect on MSMP gene expression in serum-starved HUVEC after 6 hrs by microarray analysis relative to control; assay type: functional, Homo sapiens; in short: as §1
HUVEC [25] = test: Effect on SPC24 gene expression in serum-starved HUVEC after 24 hrs by microarray analysis relative to control; assay type: functional, Homo sapiens; in short: as §2
HUVEC [26] = test: Effect on PTTG3P gene expression in serum-starved HUVEC after 24 hrs by microarray analysis relative to control; assay type: functional, Homo sapiens; in short: as §1
HUVEC [27] = test: Effect on CDC20 gene expression in serum-starved HUVEC after 24 hrs by microarray analysis relative to control; assay type: functional, Homo sapiens; in short: as §3
HUVEC [28] = test: Effect on DLGAP5 gene expression in serum-starved HUVEC after 24 hrs by microarray analysis relative to control; assay type: functional, Homo sapiens; in short: as §4
HUVEC [29] = test: Effect on KIF22 gene expression in serum-starved HUVEC after 6 hrs by microarray analysis relative to control; assay type: functional, Homo sapiens; in short: as §1
HUVEC [30] = test: Effect on MMP1 gene expression in serum-starved HUVEC after 24 hrs by microarray analysis relative to control; assay type: functional, Homo sapiens; in short: as §1
HUVEC [31] = test: Effect on DLGAP5 gene expression in serum-starved HUVEC after 6 hrs by microarray analysis relative to control; assay type: functional, Homo sapiens; in short: as §4

With `COc1ccc(Cn2nc(-c3ccccc3)c3cc(Cl)nc(N4CCNCC4)c32)cc1` the “fold change (FC)” value (HUVEC [1]) was 0.0022, the log2FC (HUVEC [2]) was -0.6932 and the Activity (HUVEC [3]) was “Active”. The log2FC (HUVEC [4]) was -0.6261, the log2FC (HUVEC [5]) was 0.1395 and the log2FC (HUVEC [6]) was 0.141. The Activity (Mus musculus) was “Non-Toxic”, the log2FC (HUVEC [7]) was -0.6034 and the log2FC (HUVEC [8]) was -0.1207. For the same compound, the log2FC (HUVEC [9]) was -0.6107, the log2FC (HUVEC [10]) was -0.0926 and the log2FC (HUVEC [11]) was -0.1297. For the same compound, the “fold change (FC)” value (HUVEC [12]) was 0.5218, the log2FC (HUVEC [13]) was -0.5592 and the log2FC (HUVEC [14]) was 0.2703. For the same compound, the log2FC (HUVEC [15]) was -0.5056, the log2FC (HUVEC [16]) was -0.1037 and the log2FC (HUVEC [17]) was 0.263. The Activity (HUVEC (Homo sapiens)) was “Active”, the log2FC (HUVEC [18]) was -0.1057 and the log2FC (HUVEC [19]) was -0.1577. The log2FC (HUVEC [20]) was -0.5682, the “fold change (FC)” value (HUVEC [21]) was 0.5171 and the log2FC (HUVEC [22]) was -0.5884. It also gave a log2FC (HUVEC [23]) of -0.1374, a log2FC (HUVEC [24]) of -0.0237 and a log2FC (HUVEC [25]) of -0.732. The log2FC (HUVEC [26]) was -0.5735 and the log2FC (HUVEC [27]) was -0.6535.

`COc1ccc(Cn2nc(-c3ccccc3)c3cc(Nc4ccc(N5CCN(C)CC5)cc4)nc(N4CCN(C)CC4)c32)cc1` was tested, and the “fold change (FC)” value (HUVEC [1]) was -0.2068, the log2FC (HUVEC [28]) was -0.8206 and the Activity (HUVEC [3]) was “Active”. For the same compound, the log2FC (HUVEC [4]) was -0.8594, the log2FC (HUVEC [5]) was -0.3223 and the Activity (Mus musculus) was “Non-Toxic”. For the same compound, the log2FC (HUVEC [7]) was -0.6896, the “fold change (FC)” value (HUVEC [29]) was -0.1033 and the log2FC (HUVEC [8]) was -0.2702. It also gave a log2FC (HUVEC [9]) of -0.6156, a log2FC (HUVEC [30]) of 0.5814 and a log2FC (HUVEC [11]) of -0.1003. For the same compound, the “fold change (FC)” value (HUVEC [12]) was 0.5101, the log2FC (HUVEC [13]) was -0.6147 and the log2FC (HUVEC [14]) was 0.0121. For the same compound, the log2FC (HUVEC [15]) was -0.536, the log2FC (HUVEC [16]) was 0.1142 and the log2FC (HUVEC [17]) was 0.0259. For the same compound, the Activity (HUVEC (Homo sapiens)) was “Active”, the log2FC (HUVEC [18]) was -0.1804 and the log2FC (HUVEC [19]) was -0.0118. For the same compound, the log2FC (HUVEC [20]) was -0.6872, the “fold change (FC)” value (HUVEC [21]) was 0.5068 and the log2FC (HUVEC [22]) was -0.7404. The log2FC (HUVEC [23]) was -0.2671, the “fold change (FC)” value (HUVEC [31]) was 0.1107 and the log2FC (HUVEC [25]) was -0.7666. The log2FC (HUVEC [26]) was -0.5177 and the log2FC (HUVEC [27]) was -0.9562.

In the case of `COc1ccc(Cn2nc(-c3ccccc3)c3cc(Nc4ccc(N5CCN(C)CC5)cc4)nc(N4CCNCC4)c32)cc1`, the log2FC (HUVEC [28]) is reported as -0.516, the log2FC (HUVEC [2]) is reported as -0.652 and the Activity (HUVEC [3]) is reported as “Active”. For the same compound, the log2FC (HUVEC [6]) was 0.4902, the Activity (Mus musculus) was “Non-Toxic” and the log2FC (HUVEC [29]) was -0.0345. The log2FC (HUVEC [30]) was -0.646, the log2FC (HUVEC [10]) was 0.5215 and the log2FC (HUVEC [31]) was 0.2579. It also gave a log2FC (HUVEC [24]) of -0.0154.
